Measured values of several laboratories.
Compare with care: the assays were run in different laboratories.
PIK3CA E542K: Phosphatidylinositol 4,5-bisphosphate 3-kinase catalytic subunit alpha isoform (PIK3CA, Homo sapiens, UniProt P42336, E542K)
PIK3CA M1043I: Phosphatidylinositol 4,5-bisphosphate 3-kinase catalytic subunit alpha isoform (PIK3CA, Homo sapiens, UniProt P42336, M1043I)
PIK3CA: Phosphatidylinositol 4,5-bisphosphate 3-kinase catalytic subunit alpha isoform (PIK3CA, Homo sapiens, UniProt P42336)
PIK3CA E545K: Phosphatidylinositol 4,5-bisphosphate 3-kinase catalytic subunit alpha isoform (PIK3CA, Homo sapiens, UniProt P42336, E545K)

| SMILES | target | test | conditions | measurement | value |
| --- | --- | --- | --- | --- | --- |
| C1=C/COCc2cc(ccc2OCCN2CCCC2)Nc2nccc(n2)-c2cccc(c2)COC/1 | PIK3CA E542K | binding | 0.1 µM | remaining binding | 68% |
| CN1CCN(C(=O)c2ccc(NC(=O)Nc3ccc(N(C)c4ccnc(Nc5ccc(CS(C)(=O)=O)cc5)n4)cc3)cc2)CC1 | PIK3CA M1043I | binding | 1 µM | remaining binding | 100% |
| C=CC(=O)N1CCC([C@@H]2CCNc3c(C(N)=O)c(-c4ccc(Oc5ccccc5)cc4)nn32)CC1 | PIK3CA | enzyme activity, inhibitor | 1 µM | inhibition | 0% |
| C[C@H]1CC[C@H](n2c3cnccc3c3cnc(Nc4ccc5c(n4)CCN(C(=O)CO)C5)nc32)CC1 | PIK3CA E545K | cell-free assay | 1 µM | remaining signal | 100% |
| CC(C)S(=O)(=O)c1ccc2nccc(Nc3ccc4sc(C5CCCC5)nc4c3)c2c1 | Phosphatidylinositol 4,5-bisphosphate 3-kinase catalytic subunit alpha isoform, with p85 (PIK3CA, Homo sapiens, UniProt P42336) | enzyme activity, inhibitor | 1 µM | activity vs control | 98.5% |
| Cc1ccc(NC(=O)c2ccnc(C(F)(F)F)c2)cc1-c1cc(OCCO)nc(N2CCOCC2)c1 | Phosphatidylinositol 4,5-bisphosphate 3-kinase catalytic subunit alpha isoform (PIK3CA, Homo sapiens, UniProt P42336, H1047L) | binding | 1 µM | remaining binding | 98% |
| CO[C@@H]1[C@H](N(C)C(=O)c2ccccc2)C[C@H]2O[C@]1(C)n1c3ccccc3c3c4c(c5c6ccccc6n2c5c31)C(=O)NC4 | PIK3CA E545K | enzyme activity, inhibitor | 1 µM | inhibition | 0% |
| C#Cc1cc(-c2cc(Nc3nc(N[C@@H](C)c4ccc(F)cn4)ncc3Cl)n[nH]2)ccc1C=O | PIK3CA | enzyme activity, inhibitor | 0.2 µM | inhibition | 7.89% |
| C=CC(=O)N1CCC[C@@H](n2nc(-c3ccc(Oc4ccccc4)cc3)c3c(N)ncnc32)C1 | Phosphatidylinositol 4,5-bisphosphate 3-kinase catalytic subunit alpha isoform (PIK3CA, Homo sapiens, UniProt P42336, I800L) | enzyme activity, inhibitor | 1 µM | inhibition | 8% |
| CCCCC(=O)Nc1ccc(-c2ccc3ncn(CCC)c(=O)c3c2)cn1 | PIK3CA M1043I | binding, competition with immobilised ligand | 0.5 µM | remaining binding | 91% |
| COc1ccc2[nH]c3c4[nH]c5ccc(OC)cc5c4c4c(c3c2c1)C(=O)NC4=O | PIK3CA E542K | binding | 1 µM | remaining binding | 92% |
| CC#CC(=O)N1CCC[C@H]1c1nc(-c2ccc(C(=O)Nc3ccccn3)cc2)c2c(N)nccn12 | Phosphatidylinositol 4,5-bisphosphate 3-kinase catalytic subunit alpha isoform (PIK3CA, Homo sapiens, UniProt P42336, C420R) | enzyme activity, inhibitor | 1 µM | inhibition | 17% |
